Measurements as given in ChEMBL document CHEMBL3046552, “Synthesis and antiviral bioactivities of 2-cyano-3-substituted-amino(phenyl) methylphosphonylacrylates (acrylamides) containing alkoxyethyl moieties” (2010).

Tests used:
Type in all cases: functional
Tobacco mosaic virus [1] = experiment: In vivo antiviral activity against Tobacco mosaic virus (TMV) infected left side of tobacco leaves assessed as inactivation effect by decreasing local lesion number at 500 mg/l co-incubated with virus for 30 min before inoculation onto leaves measured at 3-4 days after viral challenge
Outline: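 TMV, purified from infected N. tabacum leaves by grinding in phosphate buffer and PEG precipitation at 4 °C, was mixed with an equal volume of compound solution for 30 min. The mixture was inoculated on the left half of the leaf and a solvent-virus mixture on the right half as control. Local lesions recorded 3-4 days later.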

Tobacco mosaic virus [2] = experiment: In vivo antiviral activity against Tobacco mosaic virus (TMV) infected left side of tobacco leaves assessed as curative effect by decreasing local lesion number at 500 mg/l treated after viral inoculation measured at 3-4 days after viral challenge
Outline: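 Curative mode: N. tabacum leaves of the same age; compound solution smeared on left half, solvent on right half as control. Local lesions counted 3-4 days after inoculation; three repeats per compound. Inhibition rate derived from average lesion numbers of treated versus untreated control halves. TMV purified from infected leaves (PEG precipitation, 4 °C).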

Tobacco mosaic virus [3] = experiment: In vivo antiviral activity against Tobacco mosaic virus (TMV) infected left side of tobacco leaves assessed as protective effect by decreasing local lesion number at 500 mg/l treated 12 hr before viral inoculation measured at 3-4 days after viral challenge
Outline: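 Protective mode: compound solution smeared on the left half of same-age N. tabacum leaves, solvent on the right half as control. After 12 h, the leaves were dusted with silicon carbide and brush-inoculated with TMV at 6 × 10^-3 mg/mL. Local lesions counted 3-4 days after inoculation.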

Row | Structure (SMILES) | inhibition in vivo at 500 µg/mL (Tobacco mosaic virus [1]) [%] | inhibition in vivo at 500 µg/mL (Tobacco mosaic virus [2]) [%] | inhibition in vivo at 500 µg/mL (Tobacco mosaic virus [3]) [%]
1 | CCOCCOP(=O)(OCCOCC)C(N/C(SC)=C(/C#N)C(=O)OCC)c1ccccc1F (configuration not stated) | 33.4 | 45.6 | 12.9
2 | CCOCCOP(=O)(OCCOCC)C(N/C(SC)=C(/C#N)C(=O)OCCOc1ccccc1)c1ccccc1F (configuration not stated) | 23.7 | 27.7 | 30.7
3 | CCOCCOP(=O)(OCCOCC)C(N/C(SC)=C(/C#N)C(=O)OCCOC)c1ccccc1F (configuration not stated) | 85.5 | 60 | 58.9
4 | CCOCCOC(=O)/C(C#N)=C(\NC(c1ccccc1F)P(=O)(OCCOCC)OCCOCC)SC (configuration not stated) | 40.2 | 41.9 | 31
5 | CCOC(=O)/C(C#N)=C(\NC(c1ccccc1)P(=O)(OCCOC)OCCOC)SC (configuration not stated) | 28.3 | 32.1 | 21
6 | CCOC(=O)/C(C#N)=C(\NC(c1ccccc1F)P(=O)(OCCOC)OCCOC)SC (configuration not stated) | 0 | 21.7 | 0
7 | CCOCCOP(=O)(OCCOCC)C(N/C(SC)=C(/C#N)C(N)=O)c1ccccc1F (configuration not stated) | 33.9 | 30.6 | 30
8 | CCOCCOC(=O)/C(C#N)=C(\NC(c1ccccc1)P(=O)(OCCOCC)OCCOCC)SC (configuration not stated) | 29.5 | 46.4 | 40.7
9 | COCCOP(=O)(OCCOC)C(N/C(SC)=C(/C#N)C(N)=O)c1ccccc1 (configuration not stated) | 66.7 | 43.2 | 50
10 | COCCOP(=O)(OCCOC)C(N/C(SC)=C(/C#N)C(=O)OCCOc1ccccc1)c1ccccc1F (configuration not stated) | 44 | 41.8 | 29
11 | CCOCCOP(=O)(OCCOCC)C(N/C(SC)=C(/C#N)C(=O)OC)c1ccccc1 (configuration not stated) | 0 | 4.3 | 0
12 | CCOCCOC(=O)/C(C#N)=C(\NC(c1ccccc1)P(=O)(OCCOC)OCCOC)SC (configuration not stated) | 12.2 | 23.7 | 0
13 | CCOCCOP(=O)(OCCOCC)C(N/C(SC)=C(/C#N)C(N)=O)c1ccccc1 (configuration not stated) | 80 | 56.7 | 54.4
14 | COCCOP(=O)(OCCOC)C(N/C(SC)=C(/C#N)C(N)=O)c1ccccc1F (configuration not stated) | 44.8 | 22 | 30
